Source: PMC4478078 (Biochemistry, 2015)
Substitutions are numbered along the chain they refer to.

Tests used:
[1] = molecular target: T1, HO2tail(C282A)^R (Homo sapiens, UniProt P30519, C282A); test: Pyridine hemochrome assay of bound heme, HO2tail; assay type: binding; details: after excess Fe^3+-heme and removal of unbound heme
T1 sequence (P30519 213-288 C282A): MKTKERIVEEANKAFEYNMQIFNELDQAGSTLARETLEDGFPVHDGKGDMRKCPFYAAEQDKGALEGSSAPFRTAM
Summary of the method: (§1)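 Protein was reduced with a 25-fold molar excess of TCEP for 1 h anaerobically, desalted into anaerobic 50 mM Tris pH 8.0, 50 mM KCl, then incubated 1 h with excess Fe3+-heme (5-fold molar excess in the general method). The heme stock contained 15% DMSO and 0.1 M NaOH, was filtered and quantified at 385 nm. Unbound heme was removed on a desalting column. Bound heme was measured by pyridine hemochrome (Δε556 28.32 mM−1 cm−1).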

[2] = test system: HO2sol^R (human HO2 residues 1–288, disulfide-reduced); test: Fe^3+-heme off rate, apo-H64Y/V68F-myoglobin assay, HO2sol^R; assay type: binding; details: double-exponential, 20 °C
Summary of the method: (§2)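 Disulfide-reduced (TCEP) heme-loaded protein, freed of unbound heme, at 2 μM was mixed with 20 μM apo-H64Y/V68F-myoglobin in 50 mM Tris pH 8.0, 50 mM KCl. Apomyoglobin was prepared by methyl ethyl ketone extraction, dialysed against Tris pH 7.4 with 150 mM KCl, and quantified at 280 nm. Spectra were recorded over time at 20 °C, following the absorbance rise at 600 from heme scavenging.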

[3] = molecular target: T2, HO2sol^R (Homo sapiens, UniProt P30519); test: Fe^3+-heme on rate, anaerobic stopped flow, HO2sol^R; details: 406 nm, 20 °C, per observable binding site (two per monomer)
T2 sequence (P30519 1-288): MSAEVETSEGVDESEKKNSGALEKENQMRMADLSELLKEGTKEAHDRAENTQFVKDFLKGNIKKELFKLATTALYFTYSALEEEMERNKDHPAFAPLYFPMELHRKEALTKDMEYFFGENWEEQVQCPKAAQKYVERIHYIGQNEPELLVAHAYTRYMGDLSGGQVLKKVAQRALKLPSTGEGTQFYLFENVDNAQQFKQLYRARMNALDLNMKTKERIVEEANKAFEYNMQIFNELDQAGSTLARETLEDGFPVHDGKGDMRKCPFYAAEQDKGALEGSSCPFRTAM
Summary of the method: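 TCEP-reduced apoprotein at various concentrations was mixed with Fe3+-heme in anaerobic 50 mM Tris pH 8.0, 50 mM KCl by stopped-flow within an anaerobic chamber at 20 °C, monitored at 406 nm. Each kobs is an average of 5–7 traces fit to a single exponential. kobs was plotted against the concentration of observable binding sites and fit to eq 1; k′heme ≈ kcoord/(k2/k1).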

[4] = test system: HO2 tail at Cys265; test: Calculated dissociation equilibrium constant, HO2 tail at Cys265; assay type: binding, human
[5] = molecular target: T3, HO2tail(C265A)^R (human HO2 residues 213–288, disulfide-reduced) (Homo sapiens, UniProt P30519, C265A); test: Fe^3+-heme difference titration with HO2tail; assay type: binding; details: read-out: Kd (titrations); 6 μM HO2tail(C265A)^R; 50 mM Tris pH 8.0, 50 mM KCl, 20 °C, anaerobic
T3 sequence (P30519 213-288 C265A): T1 sequence (P30519 213-288 C282A) with C53A, A70C

[6] = molecular target: T1, HO2tail(C282A)^R; test: Fe^3+-heme on rate, anaerobic stopped flow, HO2tail; assay type: binding
Summary of the method: (§3)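 Apoprotein at various concentrations was mixed with Fe3+-heme in 50 mM Tris pH 8.0, 50 mM KCl by stopped-flow inside an anaerobic chamber, 1 cm path, 20 °C, 406 nm. Each kobs is the mean of 5–7 traces fit to a single exponential. Eq 1 fit of kobs versus apoprotein concentration gave k2/k1 and kcoord, with k′heme ≈ kcoord/(k2/k1). Kd is the myoglobin-assay off rate divided by k′heme.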

[7] = test system: HRI (heme-regulated eukaryotic initiation factor 2α kinase); details: cited from earlier work
[8] = molecular target: T1, HO2tail(C282A)^R; test: Fe^3+-heme off rate, apo-H64Y/V68F-myoglobin assay, HO2tail; assay type: binding; details: 2 μM heme-bound protein, 20 μM apo-H64Y/V68F-myoglobin, 20 °C
Summary of the method: as §2

[9] = test system: HO2tail(C265A)^R; test: Pyridine hemochrome assay of bound heme, HO2tail; assay type: binding, human; details: after excess Fe^3+-heme and removal of unbound heme
Summary of the method: as §1

[10] = molecular target: T4, HO2core (Homo sapiens, UniProt P30519); test: Fe^3+-heme on rate, anaerobic stopped flow, HO2core; assay type: binding
T4 sequence (P30519 1-248): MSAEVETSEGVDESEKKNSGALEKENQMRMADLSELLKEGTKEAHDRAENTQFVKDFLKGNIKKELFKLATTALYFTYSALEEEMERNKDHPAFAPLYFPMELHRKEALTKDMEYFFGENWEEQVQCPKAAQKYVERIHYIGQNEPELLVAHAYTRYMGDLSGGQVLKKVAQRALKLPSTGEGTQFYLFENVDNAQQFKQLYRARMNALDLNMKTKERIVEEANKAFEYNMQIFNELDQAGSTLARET
Summary of the method: as §3

[11] = test system: HO2tail^R; test: Pyridine hemochrome assay of bound heme, HO2tail^R; assay type: binding, human; details: after 5-fold excess Fe^3+-heme and removal of unbound heme
Summary of the method: as §1

[12] = test system: HO2tail^R; test: Fe^3+-heme off rate, apo-H64Y/V68F-myoglobin assay, HO2tail^R; assay type: binding, human; details: double-exponential, 20 °C
Summary of the method: as §2

[13] = test system: HO2tail(C265A)^R; test: Fe^3+-heme off rate, apo-H64Y/V68F-myoglobin assay, HO2tail; assay type: binding, human; details: 2 μM heme-bound protein, 20 μM apo-H64Y/V68F-myoglobin, 20 °C
Summary of the method: as §2

[14] = molecular target: T5, HO2core (human HO2 residues 1–248) (Homo sapiens, UniProt P30519); test: Fe^3+-heme difference titration with HO2core; assay type: binding; details: read-out: Kd (titrations); 2 μM HO2core; 50 mM Tris pH 8.0, 50 mM KCl, 20 °C, anaerobic; quadratic fit
T5 sequence (P30519 1-248): T4 sequence (P30519 1-248)

[15] = molecular target: T6, HO2tail(C282A)^R (human HO2 residues 213–288, disulfide-reduced) (Homo sapiens, UniProt P30519, C282A); test: Fe^3+-heme difference titration with HO2tail; assay type: binding; details: read-out: Kd (titrations); 10 μM HO2tail(C282A)^R; 50 mM Tris pH 8.0, 50 mM KCl, 20 °C, anaerobic
T6 sequence (P30519 213-288 C282A): T1 sequence (P30519 213-288 C282A)

[16] = molecular target: T2, HO2sol^R; test: Pyridine hemochrome assay of bound heme, HO2sol^R; assay type: binding; details: after 5-fold excess Fe^3+-heme and removal of unbound heme
Summary of the method: as §1

[17] = test system: HO2tail(C265A/C282A)^R; test: Heme binding to HO2tail; parameters: species or system human; details: data not shown
[18] = fit of eq 1 to kobs vs apoprotein concentration
[19] = read-out: Kd (k-heme/k′heme), calculated from off and on rates

Question: Which results are given for C=CC1=C(C)c2cc3[n-]c(cc4[n-]c(cc5nc(cc1n2)C(C)=C5C=C)c(C)c4CCC(=O)O)c(CCC(=O)O)c3C.[Fe+2] [Fe^3+-heme]?
Answer: heme bound per monomer of protein [1]: 0.8 ± 0.2 heme per monomer of protein; k-heme (off rate), fast phase ([2]; fast phase, assigned to Cys265): 0.0031 ± 0.0002 s⁻¹; k-heme (off rate), slow phase ([2]; slow phase, assigned to His45 at the core): 0.00054 ± 0.00006 s⁻¹; k′heme (apparent second-order rate constant, kcoord/(k2/k1)) [3]: 6.9e+06 M⁻¹ s⁻¹; difference in binding affinity between the sites (core His45 vs tail Cys265) ([4]; Fe^3+-heme difference titrations): ~ 6 fold; difference in binding affinity between the sites (core His45 vs tail Cys265) ([4]; kinetic experiments): 2–5 fold; Kd [5]: 900 ± 300 nM; k′heme (apparent second-order rate constant, kcoord/(k2/k1)) ([6]; 406 nm, 20 °C, anaerobic): 7.6e+06 M⁻¹ s⁻¹; k2/k1 [6, 18]: 14 ± 4 µM; kcoord [6, 18]: 110 ± 10 s⁻¹; Kd [6, 19]: 0.3 nM; off rate [7]: 0.0015 s⁻¹; k-heme (off rate) [8]: 0.0023 ± 0.0001 s⁻¹; heme bound per monomer of protein [9]: 0.74 ± 0.03 heme per monomer of protein; k′heme (apparent second-order rate constant, kcoord/(k2/k1)) ([10]; 406 nm, 20 °C, anaerobic): 6.4e+06 M⁻¹ s⁻¹; k2/k1 [10, 18]: 14.1 ± 0.3 µM; kcoord [10, 18]: 91 ± 1 s⁻¹; Kd [10, 19]: 0.2 nM; hemes bound per monomer of protein [11]: 1.4 ± 0.3 hemes per monomer of protein; k-heme (off rate), fast phase ([12]; fast phase, assigned to Cys282): 0.0086 ± 0.003 s⁻¹; k-heme (off rate), slow phase ([12]; slow phase, assigned to Cys265): 0.0023 ± 0.0004 s⁻¹; k-heme (off rate) [13]: 0.0055 ± 0.0005 s⁻¹; Kd [14]: 14 ± 4 nM; Kd [15]: 90 ± 30 nM; hemes bound per monomer of protein [16]: 2.1 ± 0.1 hemes per monomer of protein; Fe^3+-heme binding (in words) [17]: did not bind
